The values below come from PubChem BioAssay.

SMILES strings stand for the structures. Calls of active or inactive are those of the source.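 The calls were made as follows, unless noted: active = viability loss from added drug above about 55%, and viability with drug at most 40%, in both replicates (limit read from the data, passing the limit was not always enough); inconclusive = both conditions met in only one replicate; inactive = neither replicate meets both conditions.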

The viability is a read-out of living cells in per cent, often relative to untreated cells. By inhibition is commonly meant the change of the read-out against control, counted positive when it falls.

Assay [1] is described as follows: reducers of endogenous Her2 protein level, primary screen, SKBR3 breast tumor cells, AlphaScreen, ATP viability (AID 461;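 active = Her2 level under about 52% in both replicate screens, with viability over 70% of control, limit read from the data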;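 as to Her2 level: lower value means less Her2 protein in the cells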;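 as to viability: percent of carrier control wells set as 100% viability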). The following applies: 18-24 h, measured here: SKBR3 viability, ATP luminescence, at 10 µM. On the technique in general: In Alpha technology, singlet oxygen from a donor bead excites a nearby acceptor bead.
The target in assay [2] is Receptor tyrosine-protein kinase erbB-2 (Homo sapiens) (UniProt P04626). The assay is described as above. Particulars: 18-24 h, at 10 µM, stronger effect = lower value.
A short description of assay [3]: SK-BR-3 cell growth inhibitors, pilot screen, 24 h, human (AID 572;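 active = viability at or below 10% of carrier control in both of two separate runs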;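 also: compound exposure lasted between 18 and 24 h rather than exactly 24 h; 100% = carrier-treated control wells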). The following applies: SK-BR-3 viability, CellTiter-Glo luminescence, at 10 µM, stronger effect = lower value.
Assay [4] in a line: HUVEC growth inhibition – cell-based, human, primary screen (AID 575;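 active = viability at or below 30% in both replicate assays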;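 also: 100% = median of untreated cell wells with 0.1% DMSO on each plate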). Particulars: HUVEC proliferation, CellTiter-Glo luminescence, 72 h; at 10 µM; stronger effect = lower value. Summed up: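 Material: primary human umbilical vein endothelial cells / Schedule: 72 h exposure, 37 °C, 5% CO2, 30 min RT equilibration / Signal: ATP-based CellTiter-Glo luminescent read / Read-out basis: percent of median DMSO-control luminescence / Control set: 32 DMSO-only cell-control wells (high), 32 MePR drug-control wells (low) per plate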

Assay [5] is described as follows: growth inhibitors of H69AR lung tumor, primary screen, human, duplicate replicates (AID 580;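 active = viability at or under a set limit in both replicates, limit being median viability minus 3 SD, cut at about 48% in these data, passing the limit was not always enough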;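 also: 100% = mean luminescence of untreated wells and 0% = no signal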). The following applies: H69AR lung tumor cells viability, ATP luminescence, 72 h; at 10 µM; stronger effect = lower value.
The nature of assay [6]: reversal of MRP1-mediated doxorubicin resistance, pilot screen, H69AR cells, doxorubicin co-treatment (AID 601). The following applies: CellTiter-Glo, 72 h, at 10 µM; for differential viability (reversal): stronger effect = higher value.
Assay [7] in a line: 384-well plate pilot, post-Golgi transport modulator project, inhibition of yeast transport mutant growth (AID 636; in the data active = inhibition above about 31%). The following applies: absorbance 615 nm, about 18 h, stronger effect = higher value.
A short description of assay [8]: growth suppression of yeast trafficking mutant, preliminary HTS, modulators of trafficking downstream of Golgi apparatus project, 1536-format plate, OD 615 nm (AID 637; in the data active = inhibition above about 30%). Particulars: yeast transport mutant growth, absorbance 615 nm, 18 h; stronger effect = higher value.
Setting [9] is: H69AR cells + 2 uM doxorubicin, measured here: viability with 2 uM doxorubicin, stronger effect = lower value.
Setting [10] is: H69AR cells, compound alone cytotoxicity.

Sequence of Receptor tyrosine-protein kinase erbB-2 (Homo sapiens) (P04626 whole entry, looked up): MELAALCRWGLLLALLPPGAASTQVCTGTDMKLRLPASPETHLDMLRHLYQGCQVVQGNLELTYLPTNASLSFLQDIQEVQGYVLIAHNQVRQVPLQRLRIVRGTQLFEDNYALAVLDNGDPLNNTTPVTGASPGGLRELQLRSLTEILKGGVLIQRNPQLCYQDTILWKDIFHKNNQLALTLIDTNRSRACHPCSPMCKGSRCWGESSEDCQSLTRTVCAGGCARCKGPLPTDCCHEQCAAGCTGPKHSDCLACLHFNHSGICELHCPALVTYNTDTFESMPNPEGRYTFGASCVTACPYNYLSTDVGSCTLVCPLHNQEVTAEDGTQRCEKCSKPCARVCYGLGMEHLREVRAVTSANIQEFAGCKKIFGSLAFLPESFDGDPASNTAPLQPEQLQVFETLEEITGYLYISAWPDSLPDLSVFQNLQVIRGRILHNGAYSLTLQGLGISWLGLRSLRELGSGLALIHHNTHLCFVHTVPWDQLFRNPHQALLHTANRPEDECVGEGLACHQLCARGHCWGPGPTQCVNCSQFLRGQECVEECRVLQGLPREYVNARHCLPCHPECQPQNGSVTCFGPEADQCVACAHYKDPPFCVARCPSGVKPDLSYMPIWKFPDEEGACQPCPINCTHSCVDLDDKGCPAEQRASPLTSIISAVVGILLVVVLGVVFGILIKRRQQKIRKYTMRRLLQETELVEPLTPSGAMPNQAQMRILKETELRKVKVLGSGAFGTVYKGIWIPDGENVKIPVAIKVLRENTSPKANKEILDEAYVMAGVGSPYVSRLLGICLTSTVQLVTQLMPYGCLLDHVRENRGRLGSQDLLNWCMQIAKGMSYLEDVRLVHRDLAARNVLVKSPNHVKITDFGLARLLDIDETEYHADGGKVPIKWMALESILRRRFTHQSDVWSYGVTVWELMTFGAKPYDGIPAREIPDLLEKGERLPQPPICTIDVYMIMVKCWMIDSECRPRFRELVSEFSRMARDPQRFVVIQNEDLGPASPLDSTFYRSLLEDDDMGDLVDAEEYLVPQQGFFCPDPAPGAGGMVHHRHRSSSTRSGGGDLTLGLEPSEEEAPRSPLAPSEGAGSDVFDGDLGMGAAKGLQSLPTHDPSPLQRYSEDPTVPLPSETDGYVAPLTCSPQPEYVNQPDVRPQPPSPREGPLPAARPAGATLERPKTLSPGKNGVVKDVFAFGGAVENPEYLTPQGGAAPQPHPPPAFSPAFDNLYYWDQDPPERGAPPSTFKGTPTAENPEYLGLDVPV

With `CCn1c(SCC(=O)Nc2nnc(C)s2)nnc1-c1ccncc1`, the viability in assay [1] is 112%; in assay [3], 112% (inactive); in assay [4], 107% (inactive); in assay [5] it was 95.5% (inactive); in assay [6] (setting [9]), 91.4%; in assay [6] (setting [10]), 95.5%. In addition, the Her2 level in assay [2] is 76% (inactive). In addition, the differential viability (reversal) in assay [6] (H69AR cells + 2 uM doxorubicin) was 4.15% (inactive). For the same compound, the inhibition in assay [7] is -7.43% (inactive); in assay [8], 6.17% (inactive).
As for `O=C(NC1CCS(=O)(=O)C1)N1CCCCC1` (stereo not given), the viability is 102% in assay [1]; 102% (inactive) in assay [3]; 103% (inactive) in assay [4]; 89.6% (inactive) in assay [5]; 88.3% in assay [6] (setting [9]); 89.6% in assay [6] (setting [10]). The Her2 level in assay [2] was 79.5% (inactive). The differential viability (reversal) in assay [6] (H69AR cells + 2 uM doxorubicin) was 1.27% (inactive). The inhibition in assay [7] was -5.92% (inactive); in assay [8] it was -2% (inactive).
Take `COCCCNC(=O)CCc1nc2cccnc2n1Cc1ccc(OC)cc1`: the viability in assay [1] was 110%; in assay [3], 110% (inactive); in assay [4] it was 115% (inactive); in assay [5], 99.2% (inactive); in assay [6] (setting [9]) it was 94.3%; in assay [6] (setting [10]), 99.2%. Moreover, the Her2 level in assay [2] was 106% (inactive). The differential viability (reversal) in assay [6] (H69AR cells + 2 uM doxorubicin) was 4.86% (inactive). Further, the results for the inhibition in assay [7] and in assay [8] were -7.03% (inactive) and 1.83% (inactive), respectively.
In the case of `O=C(NCc1cccs1)C1CCN(S(=O)(=O)c2cccs2)CC1`, the viability in assay [1] was 103%; in assay [3], 103% (inactive); in assay [4], 89.8% (inactive); in assay [5], 102% (inactive); in assay [6] (setting [9]), 74.6%; in assay [6] (setting [10]), 102%. The Her2 level in assay [2] is 89% (inactive). Besides, in assay [6] (H69AR cells + 2 uM doxorubicin), the differential viability (reversal) was 26.9% (inactive). Moreover, the inhibition is -5.19% (inactive) in assay [7] and -4.29% (inactive) in assay [8].
For the compound `O=C(NCc1ccccc1)N1CCn2c(nc3ccccc32)C1`, the viability in assay [1] is 93.5%; in assay [3] it was 93.5% (inactive); in assay [4], 90.2% (inactive); in assay [5] it was 92.9% (inactive); in assay [6] (setting [9]), 78.7%; in assay [6] (setting [10]), 92.9%. Further, the Her2 level in assay [2] is 91.5% (inactive). Besides, the differential viability (reversal) in assay [6] (H69AR cells + 2 uM doxorubicin) was 14.2% (inactive). In addition, the inhibition in assay [7] was -3.73% (inactive); in assay [8], 1.15% (inactive).
`O=C(NCCCN1CCCC1=O)c1cncc(Br)c1`: the viability in assay [1] was 97%; in assay [3], 97% (inactive); in assay [4], 98.5% (inactive); in assay [5], 103% (inactive); in assay [6] (setting [9]), 93%; in assay [6] (setting [10]) it was 103%. Further, the Her2 level in assay [2] was 83.5% (inactive). Also, in assay [6] (H69AR cells + 2 uM doxorubicin), the differential viability (reversal) is 10.1% (inactive). In addition, the figures for the inhibition in assay [7] and in assay [8] were -6.67% (inactive) and 6.56% (inactive), respectively.
For the compound `Cc1cc(N2CCC3(CC2)OCCO3)n2nc(C)c(-c3ccc(Cl)cc3)c2n1`, the viability in assay [1] is 84.5%; in assay [3], 84.5% (inactive); in assay [4], 71.9% (inactive); in assay [5] it was 90.9% (inactive); in assay [6] (setting [9]), 78.4%; in assay [6] (setting [10]) it was 90.9%. In addition, in assay [2], the Her2 level is 84% (inactive). Besides, the differential viability (reversal) in assay [6] (H69AR cells + 2 uM doxorubicin) is 12.5% (inactive). For the same compound, the inhibition in assay [7] was -5.68% (inactive); in assay [8], 2.38% (inactive).
With `Cc1nc2ccc(S(=O)(=O)NCC(=O)O)cc2s1`, the viability was 102% in assay [1]; 102% (inactive) in assay [3]; 110% (inactive) in assay [4]; 107% (inactive) in assay [5]; 101% in assay [6] (setting [9]); 107% in assay [6] (setting [10]). For the same compound, the Her2 level in assay [2] is 100% (inactive). In assay [6] (H69AR cells + 2 uM doxorubicin), the differential viability (reversal) is 5.9% (inactive). For the same compound, the inhibition in assay [7] is -1.84% (inactive); in assay [8] it was -6.19% (inactive).
Consider `CCOC(=O)Cn1c(N2CCOCC2)nc2c1c(=O)[nH]c(=O)n2C`, for which the viability in assay [1] is 106%; in assay [3], 106% (inactive); in assay [4], 89.7% (inactive); in assay [5], 88.1% (inactive); in assay [6] (setting [9]) it was 88.4%; in assay [6] (setting [10]), 88.1%. Also, the Her2 level in assay [2] is 85.5% (inactive). In assay [6] (H69AR cells + 2 uM doxorubicin), the differential viability (reversal) was -0.31% (inactive). In addition, the inhibition in assay [7] was -3.95% (inactive); in assay [8], -6.83% (inactive).
As to `CCOCCCNC(=O)CS(=O)(=O)Cc1nc(-c2cccc(OC)c2)oc1C`, the viability was 128% in assay [1]; 128% (inactive) in assay [3]; 88.4% (inactive) in assay [4]; 84% (inactive) in assay [5]; 87.8% in assay [6] (setting [9]); 84% in assay [6] (setting [10]). Besides, in assay [2], the Her2 level is 92% (inactive). Also, the differential viability (reversal) in assay [6] (H69AR cells + 2 uM doxorubicin) is -3.73% (inactive). Moreover, the inhibition in assay [7] was -4.81% (inactive); in assay [8], 5.24% (inactive).
As to `O=C(CCCn1c(=S)[nH]c2ccccc2c1=O)N1CCCCC1`, the viability in assay [1] is 86%; in assay [3] it was 86% (inactive); in assay [4], 87.1% (inactive); in assay [5], 96.8% (inactive); in assay [6] (setting [9]), 90.2%; in assay [6] (setting [10]), 96.8%. In addition, the Her2 level in assay [2] was 108% (inactive). In addition, the differential viability (reversal) in assay [6] (H69AR cells + 2 uM doxorubicin) was 6.58% (inactive). For the same compound, the inhibition in assay [7] is -2.63% (inactive); in assay [8], -8.1% (inactive).
Consider `Cc1c(Cl)cnc(NC(=O)COC(=O)C(NC(=O)c2ccco2)C(C)C)c1Cl` (stereo not given), for which the viability in assay [1] was 86%; in assay [3] it was 86% (inactive); in assay [4] it was 92.4% (inactive); in assay [5], 83.2% (inactive); in assay [6] (setting [9]), 72.5%; in assay [6] (setting [10]) it was 83.2%. Besides, the Her2 level in assay [2] is 85% (inactive). In addition, the differential viability (reversal) in assay [6] (H69AR cells + 2 uM doxorubicin) is 10.7% (inactive). Moreover, the inhibition is -1.89% (inactive) in assay [7] and -4.76% (inactive) in assay [8].
As for `C=CCn1c(-c2cccs2)nc2nc3ccccc3nc21`, the viability was 87% in assay [1]; 87% (inactive) in assay [3]; 80.2% (inactive) in assay [4]; 54.3% (inactive) in assay [5]; 72.9% in assay [6] (setting [9]); 54.3% in assay [6] (setting [10]). In addition, the Her2 level in assay [2] is 106% (inactive). Further, the differential viability (reversal) in assay [6] (H69AR cells + 2 uM doxorubicin) is -18.6% (inactive). The inhibition is -1.82% (inactive) in assay [7] and -8.73% (inactive) in assay [8].
`O=S(=O)(NCCc1ccccc1F)c1cccc(S(=O)(=O)N2CCOCC2)c1`: the viability in assay [1] is 87%; in assay [3], 87% (inactive); in assay [4], 96.8% (inactive); in assay [5] it was 97.5% (inactive); in assay [6] (setting [9]), 88.2%; in assay [6] (setting [10]) it was 97.5%. Moreover, the Her2 level in assay [2] is 94.5% (inactive). For the same compound, the differential viability (reversal) in assay [6] (H69AR cells + 2 uM doxorubicin) is 9.29% (inactive). The inhibition in assay [7] was -3.42% (inactive); in assay [8] it was 3.77% (inactive).
